Screening results (PubChem BioAssay)
SENP6 inh = SENP6 protease inhibitors, primary screen, biochemical, luminescence, uHTS; Sentrin-specific protease 6 (Homo sapiens), Q9GZR1; Recombinant SENP6 catalytic domain, aminoluciferin luminescence; inhibition, % at 10 µM; hit rate 1.8% among 330,000; AID 2599, 2010;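 active = inhibition above about 50% at the single tested dose, limit read from the data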;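 note: plate controls were DMSO wells with enzyme for no effect and DMSO wells lacking enzyme for full effect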
Target sequence (Q9GZR1 628-1112 limits assumed): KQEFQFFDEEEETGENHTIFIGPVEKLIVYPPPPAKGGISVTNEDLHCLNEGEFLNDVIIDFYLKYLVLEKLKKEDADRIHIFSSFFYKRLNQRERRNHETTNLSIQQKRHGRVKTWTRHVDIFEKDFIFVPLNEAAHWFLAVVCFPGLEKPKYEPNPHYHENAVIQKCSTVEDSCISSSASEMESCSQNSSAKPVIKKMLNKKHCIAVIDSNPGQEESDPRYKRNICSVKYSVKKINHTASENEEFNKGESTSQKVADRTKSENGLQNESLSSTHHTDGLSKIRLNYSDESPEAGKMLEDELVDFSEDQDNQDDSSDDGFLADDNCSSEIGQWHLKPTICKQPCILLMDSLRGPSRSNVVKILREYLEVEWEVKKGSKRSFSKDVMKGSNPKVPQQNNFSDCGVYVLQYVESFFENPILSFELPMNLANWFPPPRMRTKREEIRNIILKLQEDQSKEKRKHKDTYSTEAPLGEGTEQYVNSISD
SENP1 FRET inh = human SENP1 catalytic domain inhibitors, primary screen, biochemical, FRET, uHTS. recombinant SENP1 catalytic domain, CyPet-SUMO1-YPet FRET cleavage. inhibition, % at 10 µM. hit rate 0.21% among 360,000;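 active = inhibition at least 30% at 10 µM, raw YFP signal under a set limit, fluorescence ratio 0.5 to 1.5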;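 note: 0% = enzyme with DMSO and 100% = no enzyme wells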
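Test system: hSENP1 catalytic domain, recombinant; Amount: 20 pM final SENP1 enzyme; Medium: Tris pH 8 buffer plus EDTA, NaCl, BME, BSA, NP40, catalase; Schedule: 50 min enzyme reaction, room temperature, light-protected; Technique: FRET fluorescence in CFP and YFP emission channels; Controls: no-enzyme wells low, DMSO-plus-enzyme wells high control.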
SENP7 block = SENP7 protease inhibitors, primary screen, biochemical, luminescence, uHTS | hit rate 1.5% among 330,000 | inhibition, % at 5 µM | Sentrin-specific protease 7 (Homo sapiens), Q9BQF6 | recombinant SENP7, Z-RLRGG-aminoluciferin luminescence, 40 min;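 active = inhibition above about 50% at the single test dose, limit read from the data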;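 note: plate controls were DMSO with enzyme for no effect and no enzyme buffer wells for full effect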
HSP90 inh = HSP90 inhibitors, primary screen, cell lysate, luminescence | Heat shock protein HSP 90 (rabbit reticulocyte lysate; luciferase refolding) | Rabbit reticulocyte lysate, luciferase refolding luminescence, 3 h | inhibition, % at 5.6 µM | hit rate 0.91% among 290,000;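 active = inhibition above the screen-wide mean plus 3 SD, computed separately per campaign, cut at about 16% in these data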;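 note: 0% = DMSO wells and 100% = 60 µM geldanamycin wells; inhibitors lower the luminescence because luciferase stays unfolded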
SENP8 block-1 = human SENP8 protease inhibitors, primary screen, biochemical, fluorescence, Nedd8 protein substrate, uHTS. recombinant SENP8. Sentrin-specific protease 8 (Homo sapiens), Q96LD8. inhibition, % at 20 µM. hit rate 0.64% among 360,000; in the data active = inhibition mostly above about 40%, no sharp cut-off; inactive = mostly below about 27%
Target sequence (Q96LD8 whole entry, looked up): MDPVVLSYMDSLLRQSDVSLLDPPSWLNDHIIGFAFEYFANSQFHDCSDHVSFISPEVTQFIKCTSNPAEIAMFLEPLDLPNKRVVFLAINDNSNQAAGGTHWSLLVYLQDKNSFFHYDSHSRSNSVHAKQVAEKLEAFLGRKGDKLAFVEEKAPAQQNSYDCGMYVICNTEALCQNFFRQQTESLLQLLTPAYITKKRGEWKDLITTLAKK
SENP8 block-2 = SENP8 protease inhibitors, primary screen, biochemical, luminescence; Sentrin-specific protease 8 (Homo sapiens), Q96LD8; purified SENP8, Z-RLRGG-aminoluciferin cleavage; inhibition, % at 10 µM; hit rate 1.2% among 330,000; in the data active = inhibition above about 50%
SENP8 conf = SENP8 protease inhibitors, retest, confirmation, biochemical, luminescence, single concentration. shares compounds with SENP7 block. Recombinant SENP8, Z-RLRGG-aminoluciferin luminescence, 60 min. inhibition, % at 12.5 µM. hit rate 40% among 6,200. AID 488912, 2010;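 active = mean inhibition across replicates above about 50%, limit read from the data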
SENP6 confirm = SENP6 protease inhibitors, confirmation, biochemical, luminescence, single concentration; shares compounds with SENP7 block; recombinant SENP6, Z-RLRGG-aminoluciferin luminescence; inhibition, % at 12.5 µM; hit rate 58% among 6,200; AID 488915, 2010
SENP7 conf = SENP7 protease inhibitors, retest, confirmation, biochemical, luminescence, single concentration; shares compounds with SENP7 block; recombinant SENP7, Z-RLRGG-aminoluciferin luminescence, 40 min; inhibition, % at 12.5 µM; hit rate 69% among 6,200
Casp3 select = caspase-3 protease inhibitors, confirmation, selectivity assay for SENP inhibitor project, biochemical, single concentration; shares compounds with SENP7 block; AID 488918, 2010; purified caspase-3, Z-DEVD-aminoluciferin luminescence, 60 min; hit rate 60% among 6,200; inhibition, % at 12.5 µM;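 active = mean inhibition above about 50%, limit read from the data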;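 note: plate controls were enzyme with DMSO for no effect and wells without caspase-3 for full effect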
SENP luc ctr = interferes with luciferase luminescence in SENP counter-screen. shares compounds with SENP7 block. Pre-incubated SENP8/Z-RLRGG-aminoluciferin, luciferase luminescence interference. inhibition, % at 12.5 µM. hit rate 39% among 6,200. AID 488919;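 active = mean inhibition above about 50% when retested at one dose, limit read from the data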;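 note: plate controls were DMSO wells with completed reaction for no effect and substrate without enzyme for full effect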
An asterisk follows results filed as active; i = inactive; · = no result given. The list is not random: actives were taken first. Their share in the collection is about 2.9%.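 Rule for the calls, unless noted: active = mean inhibition above about 50% in the one-dose retest (limit read from the data); inactive = the rest.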

SMILES | SENP6 inh | SENP1 FRET inh | SENP7 block | HSP90 inh | SENP8 block-1 | SENP8 block-2 | SENP8 conf | SENP6 confirm | SENP7 conf | Casp3 select | SENP luc ctr
CCCCc1ccc(-c2nc(-c3ccncc3)no2)cc1 | 20.6 | 1.6 | 89.7* | -5.8 | 0.4 | 83.0* | 10.9 | 10.6 | 8.8 | -5.3 | 1.5
CCSc1nnc(NC(=O)c2ccc(Br)s2)s1 | -13.3 | 3.1 | 23.1 | -0.5 | -43.5 | -6.8 | · | · | · | · | ·
CCc1cc(C(=O)N=Nc2c(O)[nH]c3c(Br)cc(Br)cc23)c2ccccc2n1 | 0.3 | 5.2 | -0.1 | -2.2 | 27.0 | -1.2 | · | · | · | · | ·
O=C(Nc1nnc(C(F)(F)F)s1)c1ccc(Br)s1 | 52.7* | 1.3 | 62.3* | 3.6 | -27.9 | 73.0* | 1.9 | 52.8* | 77.0* | 42.8 | 49.7
O=[N+]([O-])c1ccc(O)c(/C=N/NC(=S)Nc2ccc(Cl)cc2Cl)c1 | 94.2* | -77.0 | 57.1* | 2.7 | 27.9 | 87.5* | 76.7* | 85.3* | 54.7* | 35.4 | 6.2
Cc1ccc(OCc2nc(-c3ccccc3)no2)c(C)c1 | 55.1* | -0.7 | 44.6 | -4.9 | 13.8 | 24.6 | 32.8 | 35.5 | 55.7* | 16.9 | 26.0
CSc1ccc(/C=N/NC(=O)CNc2ccc3ccccc3c2)cc1 | -1.0 | -15.9 | -0.1 | 8.3 | -258.7 | -5.0 | · | · | · | · | ·
Cc1ccc(SC2=C(Sc3ccc(C)cc3)C(=O)c3ccccc3C2=O)cc1 | 62.1* | -9.0 | 12.3 | 7.3 | -92.9 | 39.8 | 9.9 | 10.7 | 15.6 | 11.2 | 5.4
COc1ccc(CCNC(=O)CCC(=O)N2CC(C)Oc3ccccc32)cc1OC (stereo not given) | -10.0 | -1.0 | -10.5 | -1.9 | 11.7 | -9.2 | · | · | · | · | ·
Cc1ccccc1/C=C1\CCCc2ccccc2C1=O | 88.1* | -0.5 | 97.1* | -5.4 | 1.7 | 95.0* | 95.2* | 97.7* | 101.7* | 93.1* | 93.8*
CC(/C=N/n1c(-c2ccccc2)n[nH]c1=S)=C\c1ccco1 | -12.7 | 2.4 | 4.1 | 0.7 | 2.8 | -8.3 | · | · | · | · | ·
CC(=O)Nc1ccc(S(=O)(=O)N2CCCC(C(=O)O)C2)cc1 (stereo not given) | -16.8 | 0.9 | 4.6 | 2.4 | 7.9 | -2.6 | · | · | · | · | ·
CC(=O)c1cccc(NC(=O)N2C3CCCC2CC(NC(=O)C2CC2)C3)c1 (stereo not given) | -4.3 | 1.7 | -4.5 | 5.9 | 0.4 | -2.4 | · | · | · | · | ·
CCOc1ccccc1C(=O)Nc1nnc(SCC(=O)N2CCCC2)s1 | · | -1.7 | · | · | -96.2 | · | · | · | · | · | ·
O=C(Nc1cccnc1)/C(N=Nc1cccnc1)=C(\O)c1ccccc1 | -2.3 | 0.8 | 2.9 | -1.5 | 11.3 | 12.5 | · | · | · | · | ·
O=C(Nc1nnc(SCC(=O)N2CCCCC2)s1)c1ccccc1F | 99.2* | 0.4 | -6.2 | -1.4 | -2.6 | -13.2 | -6.0 | -9.9 | -12.1 | 1.2 | 2.6
Cc1ccccc1-c1nc(-c2cccnc2)no1 | 59.9* | 1.8 | 53.0* | 5.3 | 7.1 | 35.5 | 25.4 | 60.0* | 84.3* | 67.1* | 31.1
COc1cc2sc3cc(NCc4ccc(C)o4)ccc3c(=O)c2cc1OC | -22.5 | -52.0 | 87.3* | · | i | 81.0* | -9.0 | 56.4* | 88.3* | 79.6* | 62.4*
O=c1cc(-c2ccc(O)cc2)oc2ccc3ccccc3c12 | 97.4* | 24.6 | 98.8* | · | -198.6 | 98.0* | 96.8* | 100.0* | 103.0* | 98.6* | 82.9*
C(#CC1CCCC1)c1ccc2c(c1)COc1c3ccccc3nn1-2 | 44.2 | -0.7 | 2.2 | · | 4.6 | 26.0 | · | · | · | · | ·
COc1ccc(Cn2c(O)c(C=Nc3ccc(OC)cc3)c3ccccc3c2=O)cc1 | 58.5* | -29.6 | 33.0 | 4.0 | -57.9 | 8.3 | 9.7 | 15.8 | 8.0 | 2.7 | -7.9
Cc1nn(CC(=O)NCc2ccccc2)c(C)c1[N+](=O)[O-] | -10.6 | 0.6 | 6.1 | -2.5 | 14.8 | -3.6 | · | · | · | · | ·
O=C(Oc1ccc2ccccc2c1Cl)N1CCCC1 | 73.2* | -1.1 | 57.0* | 1.2 | 15.9 | 37.8 | 48.0 | 52.1* | 83.9* | 52.7* | 59.3*
COC(=O)c1ccsc1NC(=O)CCc1ccccc1 | 87.6* | 3.0 | 87.2* | -1.4 | 1.5 | 87.2* | 90.5* | 91.3* | 100.4* | 91.3* | 65.6*
Cc1cccc(NC(=O)COc2ccc3c(c2)CCC3)n1 | 60.7* | -0.4 | 51.2* | · | 12.1 | 29.1 | 56.5* | 56.1* | 83.5* | 59.7* | 46.0
SMILES | SENP6 inh | SENP1 FRET inh | SENP7 block | HSP90 inh | SENP8 block-1 | SENP8 block-2 | SENP8 conf | SENP6 confirm | SENP7 conf | Casp3 select | SENP luc ctr
CSc1nc2ccc3nc(NC(=O)c4cccs4)sc3c2s1 | 31.4 | -8.3 | -4.9 | 4.7 | -250.2 | 10.5 | · | · | · | · | ·
Clc1ccc(/C=N/Nc2ccccn2)cc1 | 13.5 | 1.5 | 69.0* | -0.4 | 7.0 | 52.4* | 4.3 | 53.6* | 71.5* | 50.7* | 9.1
CCN(CC)S(=O)(=O)c1ccc(C)c(NC(=O)/C=C/c2cccs2)c1 | -15.3 | -1.6 | -2.1 | -1.7 | 22.7 | -14.4 | · | · | · | · | ·
N#Cc1ccc(Cn2ccnc2C(=O)Nc2ccccc2)cc1 | 10.8 | 1.3 | -4.7 | -2.2 | 3.8 | -11.7 | · | · | · | · | ·
CCOc1cc(N2CCOCC2)c(OCC)cc1NC(=O)c1nn(CC)c(=O)c2ccccc12 | -10.3 | 5.3 | 4.6 | · | 21.0 | -3.1 | · | · | · | · | ·
Cc1ccc(C(=O)NCCn2c(N)c(C#N)c3nc4ccccc4nc32)cc1 | 42.5 | -27.5 | 34.2 | -0.5 | -271.5 | 10.0 | · | · | · | · | ·
